The values below come from ChEMBL document CHEMBL3868642, “Discovery of novel curcumin derivatives targeting xanthine oxidase and urate transporter 1 as anti-hyperuricemic agents” (Bioorg Med Chem, 2017).

The subject of experiment [1] is Mus musculus. Description: Antihyperuricemic activity in fasted Kun Ming mouse assessed as inhibition of potassium oxonate-induced uric acid level in serum at 10 mg/kg qd administered 1 hr post potassium oxonate-challenge for 7 days via oral gavage measured 1 hr post last dose by phosphotungstic acid method relative to vehicle-treated control. The format is functional.

The subject of experiment [2] is Mus musculus. Description: Uricosuric activity in potassium oxonate-induced Kun Ming mouse model of hyperuricemia assessed as increase in uric acid excretion in urine at 10 mg/kg qd administered 1 hr post potassium oxonate-challenge for 7 days via oral gavage measured up to 24 hrs post last dose by phosphotungstic acid method relative to vehicle-treated control. The format is functional.

For experiment [3], the system named is Mus musculus. Description: Antihyperuricemic activity in potassium oxonate-induced Kun Ming mouse model of hyperuricemia assessed as reduction in uric acid level in serum at 10 mg/kg, po qd administered via oral gavage 1 hr post potassium oxonate-challenge for 7 consecutive days by phosphotungstic acid method. The format is functional, organism-based. In short, it runs like this:
(§1)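 Male Kun-Ming mice, 18–22 g, acclimatised one week, food withdrawn 1 h before dosing. Once-daily oral gavage of oxonate 250 mg/kg or 0.5% CMC-Na at 8:00, then test agent in 0.5% CMC-Na at 9:00, for seven days. 24 h urine collected from day six in metabolic cages. Serum taken 1 h after final dose, liver tissue removed. Uric acid measured by phosphotungstic acid method. n = 8.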

For experiment [4], the system named is Mus musculus. Nature of the experiment: Antihyperuricemic activity in potassium oxonate-induced Kun Ming mouse model of hyperuricemia assessed as uricosuric activity by measuring increase in urinary uric acid excretion at 10 mg/kg, po qd administered via oral gavage 1 hr post potassium oxonate-challenge for 7 consecutive days measured up to 24 hrs post last dose by phosphotungstic acid method. The format is functional, organism-based. The procedure, abridged:
as §1

In experiment [5] the test system is Mus musculus. Description: Antihyperuricemic activity in potassium oxonate-induced Kun Ming mouse model of hyperuricemia assessed as oxonate-induced hepatic XOD activity at 10 mg/ kg, po qd administered 1 hr post potassium oxonate-challenge for 7 consecutive days via oral gavage relative to oxonate-treated control. The experiment is classed as functional.
The test system of experiment [6] is Mus musculus. Nature of the experiment: Antihyperuricemic activity in potassium oxonate-induced Kun Ming mouse model of hyperuricemia assessed as reduction in hepatic uric acid level at 10 mg/kg, po qd administered via oral gavage 1 hr post potassium oxonate-challenge for 7 consecutive days by phosphotungstic acid method. The experiment is classed as functional, organism-based. The procedure, abridged: as §1

For experiment [7], the system named is Mus musculus. Nature of the experiment: In vivo inhibition of potassium oxonate-induced hepatic XOD activity in Kun Ming mouse model of hyperuricemia at 10 mg/ kg, po qd administered 1 hr post potassium oxonate-challenge for 7 consecutive days via oral gavage relative to control. The experiment is classed as functional.
In experiment [8] the target is T1, Solute carrier family 22 member 12 (Homo sapiens, UniProt Q96S37).
T1 sequence (Q96S37 whole entry): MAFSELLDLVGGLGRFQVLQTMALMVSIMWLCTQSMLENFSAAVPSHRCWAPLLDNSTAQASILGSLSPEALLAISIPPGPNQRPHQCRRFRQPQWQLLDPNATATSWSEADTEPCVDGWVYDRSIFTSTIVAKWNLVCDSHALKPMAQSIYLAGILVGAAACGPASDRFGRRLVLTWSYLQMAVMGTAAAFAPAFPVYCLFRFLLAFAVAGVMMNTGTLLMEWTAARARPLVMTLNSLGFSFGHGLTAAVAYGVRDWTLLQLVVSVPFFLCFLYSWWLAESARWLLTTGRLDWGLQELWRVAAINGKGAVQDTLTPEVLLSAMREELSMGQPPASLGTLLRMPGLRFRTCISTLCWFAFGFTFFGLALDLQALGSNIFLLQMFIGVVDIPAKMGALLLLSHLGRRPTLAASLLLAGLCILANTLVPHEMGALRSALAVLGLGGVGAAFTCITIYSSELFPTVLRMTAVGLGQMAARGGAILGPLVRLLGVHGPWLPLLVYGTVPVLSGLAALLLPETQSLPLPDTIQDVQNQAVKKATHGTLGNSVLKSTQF
Nature of the experiment: Inhibition of URAT1 (unknown origin) expressed in HEK293 cells assessed as inhibition of [14C]-uric acid uptake at 100 uM preincubated for 30 mins followed by [14C]-uric acid addition by liquid scintillation counting analysis relative to control. The format is cell-based.

The target in experiment [9] is Xanthine dehydrogenase/oxidase (Homo sapiens, UniProt P47989). Description: Inhibition of xanthine oxidase (unknown origin) assessed as reduction in uric acid formation preincubated for 5 mins followed by addition of xanthine substrate measured every minute up to 8 mins.
Xanthine dehydrogenase/oxidase, sequence (P47989 whole entry): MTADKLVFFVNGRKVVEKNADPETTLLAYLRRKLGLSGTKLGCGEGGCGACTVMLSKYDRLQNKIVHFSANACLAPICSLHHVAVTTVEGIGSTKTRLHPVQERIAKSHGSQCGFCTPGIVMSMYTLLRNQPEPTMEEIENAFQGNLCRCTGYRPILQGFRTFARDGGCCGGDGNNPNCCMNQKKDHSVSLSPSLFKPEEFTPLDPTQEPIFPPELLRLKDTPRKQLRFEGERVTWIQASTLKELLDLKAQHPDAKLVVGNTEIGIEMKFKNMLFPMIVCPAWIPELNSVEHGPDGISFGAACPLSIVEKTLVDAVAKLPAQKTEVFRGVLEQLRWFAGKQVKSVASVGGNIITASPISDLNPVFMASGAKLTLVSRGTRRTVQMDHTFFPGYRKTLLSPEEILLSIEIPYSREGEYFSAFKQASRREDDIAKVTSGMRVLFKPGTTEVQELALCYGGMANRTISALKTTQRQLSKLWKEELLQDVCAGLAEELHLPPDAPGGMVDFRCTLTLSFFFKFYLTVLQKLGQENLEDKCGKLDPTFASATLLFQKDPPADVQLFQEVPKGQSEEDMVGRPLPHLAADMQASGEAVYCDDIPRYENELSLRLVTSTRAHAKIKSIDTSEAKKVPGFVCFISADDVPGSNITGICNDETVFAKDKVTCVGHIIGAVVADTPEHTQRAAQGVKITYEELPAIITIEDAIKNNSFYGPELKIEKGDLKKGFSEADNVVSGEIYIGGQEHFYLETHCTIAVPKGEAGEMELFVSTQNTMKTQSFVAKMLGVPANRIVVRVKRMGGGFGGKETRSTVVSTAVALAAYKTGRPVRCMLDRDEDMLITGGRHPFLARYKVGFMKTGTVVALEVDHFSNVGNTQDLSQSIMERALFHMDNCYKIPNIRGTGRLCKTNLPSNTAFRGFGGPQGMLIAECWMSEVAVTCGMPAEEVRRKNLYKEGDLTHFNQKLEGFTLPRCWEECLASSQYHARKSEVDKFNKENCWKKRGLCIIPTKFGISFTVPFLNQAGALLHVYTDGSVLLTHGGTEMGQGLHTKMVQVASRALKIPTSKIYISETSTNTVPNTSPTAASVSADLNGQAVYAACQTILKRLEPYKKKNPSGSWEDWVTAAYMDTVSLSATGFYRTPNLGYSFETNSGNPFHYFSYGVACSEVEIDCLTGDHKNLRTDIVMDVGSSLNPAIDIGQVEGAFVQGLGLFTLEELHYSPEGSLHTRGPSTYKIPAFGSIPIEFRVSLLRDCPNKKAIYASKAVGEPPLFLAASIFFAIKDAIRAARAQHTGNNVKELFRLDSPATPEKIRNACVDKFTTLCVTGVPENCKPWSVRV
Experiment [10] in a line: Decrease in potassium oxonate-induced renal URAT1 expression in Kun Ming mouse model of hyperuricemia at 10 mg/ kg, po qd administered 1 hr post potassium oxonate-challenge for 7 consecutive days via oral gavage by Western blot method relative to oxonate-treated control. The experiment is classed as functional, organism-based. Background: Immunoblotting shows a protein as a band on a membrane.

Calls of active or inactive are those of the source. The calls are words filed in the database; no cut-off is given here.

With `COc1cc(/C=C2\CCC/C(=C\c3cc(C(C)(C)C)c(O)c(C(C)(C)C)c3)C2=O)cc(OC)c1`, in the experiment with Mus musculus [1], the inhibition in vivo (commonly the change of the read-out against control, counted positive when it falls) at 10 mg/kg was found to be 7.74%. In addition, the Activity in the experiment with Mus musculus [2] is 19.35%.

On to `Oc1ncnc2[nH]ncc12` [ALLOPURINOL], for which the outcome in the experiment with Mus musculus [3], in the experiment on Mus musculus [4] and with Mus musculus [6] was Active. Besides, the Activity in the experiment on Mus musculus [5] is on record as 43.4%; in the experiment with Mus musculus [2] it was 88.6%. Moreover, the inhibition in vivo at 10 mg/kg in the experiment with Mus musculus [1] lay within 118 to 148%. Further, in the experiment with Mus musculus [7], the inhibition (in general, the drop in the measured response relative to a control, in per cent) was “Active”.

As to `COc1cc(/C=C2\CCC/C(=C\c3cccc(Br)c3)C2=O)cc(OC)c1`, the inhibition in vivo at 10 mg/kg in the experiment with Mus musculus [1] is 47.3%. For the same compound, in [8], the inhibition at 100 µM was determined as 20.7%. The Activity in the experiment with Mus musculus [2] was determined as 44.71%. The concentration for half-maximal inhibition (IC50) (in general, the concentration that gives 50% inhibition) in experiment [9] was found to be 18.9 nM.

`CCc1oc2ccccc2c1C(=O)c1cc(Br)c(O)c(Br)c1` [BENZBROMARONE]: the outcome (with Mus musculus [3]; in the experiment on Mus musculus [4]; in experiment [10]; in the experiment on Mus musculus [6]) was Active. For the same compound, the Activity in the experiment with Mus musculus [5] is 11.3%; with Mus musculus [2] it was 37.58%. For the same compound, the inhibition in vivo at 10 mg/kg in the experiment with Mus musculus [1] came out at 99.7%. Further, the inhibition at 100 µM in experiment [8] was found to be 42.5%.

Regarding `COc1cc(/C=C2\CCC/C(=C\c3ccc(N(C)C)cc3)C2=O)cc(OC)c1`, the inhibition in vivo at 10 mg/kg in the experiment on Mus musculus [1] stood at 20.1%. The Activity with Mus musculus [2] was 10.74%.
